Molecules are shown by their SMILES. Active and inactive are the calls of the source. The calls are words filed in the database; no cut-off is given here.

For data set [1], the system named is PC-12. Description: Neuroprotection activity in rat PC12 cells assessed as reduction in 6-OHDA-induced cell damages at 2.5 uM preincubated for 3 hrs followed by H2O2 addition and measured after 24 hrs by MTT assay relative to control. It is filed as functional, cell-based. As to conditions: in the assay text read “6-OHDA addition” for “H2O2 addition”. The procedure, abridged: (§1)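 PC12 cells plated at 2 × 10^5 cells mL−1 for 1 day, pretreated 3 h with compounds at 2.5, 5 or 10 µM, then 6-OHDA (final 250 µM) added for 24 h. Viability by MTT, absorbance 570 nm; untreated cells = 100%; mean ± SD, n = 3.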

For data set [2], the system named is PC-12. Description: Neuroprotection activity in rat PC12 cells assessed as reduction in 6-OHDA-induced cell damages at 10 uM preincubated for 3 hrs followed by H2O2 addition and measured after 24 hrs by MTT assay relative to control. As to conditions: in the assay text read “6-OHDA addition” for “H2O2 addition”. It is filed as functional, cell-based. The procedure, abridged: as §1

A short description of data set [3]: Cytotoxicity against […] BV2 cells assessed as cell viability at 0.625 to 40 uM after 24 hrs by MTS assay. It is filed as cell-based. As to conditions: read-out: Activity. The procedure, abridged: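 Viability of BV2 cells read by MTS under the NO-assay conditions: 3 h compound (0.625–40 µM) pretreatment followed by LPS 100 ng mL−1 for 24 h.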
Data set [4] in a line: Antioxidant activity assessed as DPPH radical scavenging activity after 1 hr by […]. It counts as functional. The procedure, abridged: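 DPPH (0.2 mM) in ethanol mixed with sample, kept 1 h at room temperature, absorbance read at 517 nm. Scavenging % = [1−(Ac−Ab)/A0]×100, where Ab is the sample in ethanol without DPPH and A0 is the ethanol+DPPH control. EC50 reported; vitamin C used as reference antioxidant; mean ± SD, n = 3.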

Data set [5] deals with PC-12. As to the kind of experiment: Neuroprotection activity in rat PC12 cells assessed as reduction in H2O2-induced cell death preincubated for 3 hrs followed by H2O2 addition and measured after 3 hrs by MTS assay. It is filed as functional, cell-based. The procedure, abridged:
(§2)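 PC12 cells plated at 2 × 10^5 cells mL−1 for 1 day, pretreated 3 h with compounds, then H2O2 (final 400 µM) for 3 h. Viability by MTS at 490 nm relative to untreated cells (100%); single-concentration tests at 2.5, 5, 10 µM and IC50 values; mean ± SD, n = 3.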

Data set [6] relates to PC-12. As to the kind of experiment: Neuroprotection against H2O2-induced cell death in rat PC12 cells assessed as increase in cell viability at 5 uM preincubated for 3 hrs followed by H2O2 addition and measured after 3 hrs by MTS assay relative to CAPE. It counts as functional. A digest of the protocol: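 PC12 cells plated at 2 × 10^5 cells/mL for 1 day, pretreated with compound (2.5, 5, 10 µM) for 3 h, then H2O2 added (final 400 µM) for 3 h. Viability read by MTS at 490 nm, untreated cells = 100%. Mean ± SD, n = 3.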

Data set [7] in a line: Cytotoxicity against […] BV2 cells assessed as cell viability at 100 uM after 24 hrs by MTT assay. It counts as cell-based. To be noted: read-out: Activity. The procedure, abridged: (§3)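 Cells kept in high-glucose DMEM with 10% FBS and 1% PS at 37 °C, 5% CO2. Plated 1 day, then compounds for 24 h; viability by MTT at 100 µM as ODtreated/ODcontrol × 100%, untreated = 100%. Mean ± SD, n = 3.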

Data set [8] can be described thus: Cytotoxicity against rat PC12 cells assessed as cell viability at 100 uM after 24 hrs by MTT assay. To be noted: read-out: Activity. It is filed as cell-based, PC-12. The procedure, abridged:
as §3

Data set [9] can be described thus: Anti-neuroinflammatory activity in […] BV2 cells assessed as reduction in LPS-induced NO production preincubated for 3 hrs followed by LPS stimulation for 24 hrs by Griess assay. It is filed as functional, cell-based. To be noted: BV-2. The procedure, abridged:
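BV2 microglia seeded 3 × 10^5 cells mL−1 for 1 day; compounds in medium added for 3 h, then LPS (final 100 ng mL−1) for a further 24 h. Supernatant mixed with Griess reagent, absorbance at 540 nm. Inhibition % from NO release of LPS-only, unstimulated and compound+LPS wells; IC50 reported; mean ± SD, n = 3.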

Data set [10] relates to PC-12. As to the kind of experiment: Neuroprotection against H2O2-induced cell death in rat PC12 cells assessed as decrease in early apoptotic cells at 10 uM preincubated for 3 hrs followed by H2O2 addition and measured 3 hrs by Annexin V-FITC/propidium iodide staining based fluorescence microscopic method. It counts as functional. The procedure, abridged:
(§4)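 PC12 cells (1.5 × 10^5 cells mL−1, 35 mm dishes) plated 1 day, pretreated 3 h at 2.5 or 10 µM, then exposed to H2O2 (final 400 µM) for 3 h. Washed with ice-cold PBS, stained with Annexin V-FITC and PI in binding buffer for 5 min at 25 °C in the dark, and counted by fluorescence microscopy as early (AV+) or late (AV+PI+) apoptotic cells.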

A short description of data set [11]: Potency index, ratio of IC50 for CAPE to IC50 for test compound for anti-neuroinflammatory activity in […] BV2 cells. It counts as functional.
Data set [12] has as its system PC-12. As to the kind of experiment: Neuroprotection against H2O2-induced cell death in rat PC12 cells assessed as increase in cell viability at 2.5 to 5 uM preincubated for 3 hrs followed by H2O2 addition and measured after 3 hrs by MTS assay. It counts as functional, cell-based. The procedure, abridged: as §2
Data set [13] in a line: Potency index, ratio of IC50 for (E)-4-(2-((3-phenylpropyl)sulfonyl)vinyl)benzene-1,2-diol to IC50 for test compound for anti-neuroinflammatory activity in […] BV2 cells. It is filed as functional.
Data set [14] has as its system PC-12. As to the kind of experiment: Neuroprotection against H2O2-induced cell death in rat PC12 cells assessed as decrease in late apoptotic cells at 10 uM preincubated for 3 hrs followed by H2O2 addition and measured 3 hrs by Annexin V-FITC/propidium iodide staining based fluorescence microscopic method. It is filed as functional. A digest of the protocol: as §4

The test system of data set [15] is PC-12. As to the kind of experiment: Neuroprotection against H2O2-induced cell death in rat PC12 cells assessed as decrease in apoptotic cells at 2.5 uM preincubated for 3 hrs followed by H2O2 addition and measured 3 hrs by Annexin V-FITC/propidium iodide staining based fluorescence microscopic method. It is filed as functional. A digest of the protocol:
as §4

Data set [16] is described as follows: Inhibition of soybean 15-LOX using arachidonic acid or linoleic acid as substrate incubated for 10 mins by colorimetric lipoxygenase inhibitor screening assay kit method. Set-up: species or system Glycine max. The procedure, abridged: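 Soybean 15-LOX in a colorimetric kit: enzyme plus compound (1.25–100 µM, in assay buffer), reaction started with arachidonic or linoleic acid substrate, shaken at least 10 min. Chromogen added to stop and develop, absorbance at 490–500 nm; IC50 determined, mean ± SD, n = 3.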

In the case of `C=CCCCCCCS(=O)(=O)/C=C/c1ccc(O)c(O)c1`, the outcome with PC-12 [1] and in the data set with PC-12 [2] was Active. Also, in data set [3], the viability at 24 h, up to 40 µM is more than 90%. In addition, in data set [4], the concentration giving a half-maximal response (EC50) came out at 6.4 µM. In addition, the IC50 in the data set on PC-12 [5] was 1.35 µM; in [9], 8.7 µM. In addition, the Activity in the data set with PC-12 [6] is 30%. Also, the viability at 24 h, 100 µM turned out to be 73.4% in [7] and 66.9% in data set [8].
As for `O=S(=O)(/C=C/c1ccc(O)c(O)c1)CCCC1CCCCC1`, the result in the data set with PC-12 [1] and in the data set with PC-12 [2] was Active. In addition, the viability at 24 h, up to 40 µM in data set [3] is more than 90%. For the same compound, in data set [4], the EC50 was found to be 7.9 µM. The IC50 in the data set on PC-12 [5] was 1 µM; in data set [9], 9.2 µM. The Activity in the data set with PC-12 [6] is 30%. The viability at 24 h, 100 µM in data set [7] is 77.7%; in data set [8], 91.3%.
Take `C=CCCCCCS(=O)(=O)/C=C/c1ccc(O)c(O)c1`: the result with PC-12 [1] and in the data set with PC-12 [2] was Active. Besides, in data set [3], the viability at 24 h, up to 40 µM is more than 90%. Further, the EC50 in data set [4] is 7.1 µM. In addition, the 50% inhibitory concentration (IC50) with PC-12 [5] was 1.62 µM; in data set [9], 11.2 µM. Besides, the Activity with PC-12 [6] is 30%. The values for the viability at 24 h, 100 µM in [7] and in data set [8] were 58.9% and 67.5%, respectively.
Regarding `CCCCCCS(=O)(=O)/C=C/c1ccc(O)c(O)c1`, the result with PC-12 [1] and with PC-12 [2] was Active. Also, in data set [3], the viability at 24 h, up to 40 µM is more than 90%. For the same compound, in data set [4], the EC50 turned out to be 7.3 µM. In addition, the IC50 with PC-12 [5] is 1.3 µM; in data set [9] it was 3.8 µM. Further, in the data set with PC-12 [6], the Activity is reported as 30%. In addition, the viability at 24 h, 100 µM in data set [7] amounted to 56.2%; in data set [8], 63.7%.
Turning to `O=S(=O)(/C=C/c1ccc(O)c(O)c1)CCCC1CCCC1`, the result with PC-12 [1], in the data set with PC-12 [10], in the data set on PC-12 [2], with PC-12 [12], with PC-12 [14] and in the data set on PC-12 [15] was Active. Besides, the “Ratio IC50” value in data set [11] is recorded as 4; in [13] it was 8. Moreover, the viability at 24 h, up to 40 µM in data set [3] is more than 90%. Further, in data set [4], the EC50 was found to be 6.3 µM. Also, the 50% inhibitory concentration (IC50) is 1.28 µM with PC-12 [5], 1.6 µM in data set [9] and 103 µM in [16]. The Activity in the data set on PC-12 [6] stood at 30%. In addition, the viability at 24 h, 100 µM in [7] came out at 72.4%; in [8], 70.5%.
On to `C=CCCCCCCCS(=O)(=O)/C=C/c1ccc(O)c(O)c1`, for which the result in the data set on PC-12 [1] and with PC-12 [2] was Active. The viability at 24 h, up to 40 µM in data set [3] is more than 90%. Besides, in [4], the half-maximal effective concentration (EC50) turned out to be 6.9 µM. Moreover, the IC50 amounted to 1.9 µM in the data set on PC-12 [5] and 8.3 µM in [9]. Also, in the data set on PC-12 [6], the Activity is reported as 30%. The values for the viability at 24 h, 100 µM in data set [7] and in data set [8] were 71.9% and 74.7%, respectively.
For `O=S(=O)(/C=C/c1ccc(O)c(O)c1)CCCc1ccccc1`, the result in the data set on PC-12 [10], with PC-12 [2], with PC-12 [14] and in the data set on PC-12 [15] was Active. Besides, in [3], the viability at 24 h, up to 40 µM was more than 90%. Moreover, the EC50 in [4] came out at 11.5 µM. The concentration for half-maximal inhibition (IC50) was 1.86 µM in the data set with PC-12 [5], 13.4 µM in [9] and 140 µM in [16]. In addition, the values for the viability at 24 h, 100 µM in data set [7] and in [8] were 72% and 86.1%, respectively.
For `O=S(=O)(/C=C/c1ccc(O)c(O)c1)CC1CCCCC1`, the outcome in the data set on PC-12 [1] and in the data set on PC-12 [2] was Active. Also, in [3], the viability at 24 h, up to 40 µM is more than 90%. In addition, the EC50 in data set [4] is 7.5 µM. Also, the IC50 was 1.85 µM in the data set on PC-12 [5] and 6.7 µM in data set [9]. Moreover, in the data set with PC-12 [6], the Activity is recorded as 30%. Also, the viability at 24 h, 100 µM worked out at 74.7% in [7] and 87% in data set [8].
As to `CC(Cc1ccc(O)c(O)c1)C(C)Cc1ccc(O)c(O)c1` (stereo unspecified) [NORDIHYDROGUAIARETIC ACID], half-maximal inhibition in data set [16] (IC50) required 2.1 µM.
Regarding `CCCCCS(=O)(=O)/C=C/c1ccc(O)c(O)c1`, the result in the data set on PC-12 [1] and with PC-12 [2] was Active. For the same compound, the viability at 24 h, up to 40 µM in [3] is more than 90%. In addition, the EC50 in data set [4] worked out at 8.1 µM. In addition, the IC50 in the data set on PC-12 [5] was found to be 1.83 µM; in [9] it was 3.3 µM. Besides, the Activity in the data set on PC-12 [6] came to 30%. In addition, the viability at 24 h, 100 µM in [7] was determined as 70.1%; in data set [8] it was 57.4%.

(Values after ChEMBL document CHEMBL4346690, “Structure-activity relationship studies of (E)-3,4-dihydroxystyryl alkyl sulfones as novel neuroprotective agents based on improved antioxidant, anti-inflammatory activities and BBB permeability” (Eur J Med Chem, 2019).)
